MC4R antag cAMP = blocks human MC4R cAMP signaling. MC4R-expressing cells, MTII-stimulated cAMP, LANCE TR-FRET. 0.48% of 360,000 active. inhibition, % at 6.5 µM. AID 540295;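 active = inhibition above its plate's cutoff, the mean of tested wells on that plate plus 3 SD, cut at about 29% in these data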;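 note: 0% = Melanotan II alone and 100% = Melanotan II plus saturating MCL0020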
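Assay system: U2OS cells stably expressing human melanocortin 4 receptor (MC4R) / Dosing: 6.5 µM / Timing: compound 30 min, challenge 1 h, detection 1 h / Measured by: Eu-cAMP/anti-cAMP TR-FRET, emission 671 nm / Replicates: singlicate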
NTR1 ag = activates human neurotensin receptor 1. NTR1-U2OS beta-arrestin-GFP spot imaging, agonist mode. activation, % at 20 µM. P30989. 0.17% of 330,000 active;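 active = activation at or above 40% of the spot to cytoplasm intensity ratio, with at least 20 cells analyzed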;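 note: 0% = DMSO without peptide and 100% = 100 nM NTR1 peptide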
MC4R ag barr = activates human MC4R beta-arrestin recruitment; P32245; activation, % at 8.9 µM; U2OS MC4R beta-arrestin complementation, luminescence; percent of melanotan II response, DMSO zero; 0.98% of 360,000 active;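 active = activation above a per-plate cutoff, the mean activation of sample wells on that plate plus 3 SD, cut at about 8% in these data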
PG9 Ab binder = binds the HIV-1 gp120 antibody PG9. TR-FRET gp120-PG9 antibody binding. inhibition, % at 6.7 µM. 0.43% of 360,000 active; in the data active = inhibition above about 8.5%
Rev-erbA mod = modulators of human Rev-erb alpha DNA binding | P20393 | Rev-erbα–FITC-DNA binding, fluorescence polarization, 90 min | activity, % at 10 µM | 0.79% of 370,000 active;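 active = activity above about 14%, limit read from the data; passing the limit was not always enough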;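 note: 0% = DMSO wells with 35 nM protein and 100% = DMSO wells with 750 nM protein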
MC4R barr conf = human MC4R beta-arrestin agonism confirmation; AID 602192; shares compounds with MC4R ag barr; activation, % at 8.9 µM; U2OS MC4R beta-arrestin recruitment, luminescence; scaled DMSO 0%, Melanotan II 100%; 31% of 2,400 active;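 active = mean activation across replicates above the hit cutoff set in the earlier primary screen, cut at about 8% in these data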
MOR DOR agonist = activates mu-delta opioid heterodimer, MC4R agonist counter-screen. 5.8% of 2,400 active. U2OS PathHunter beta-arrestin, beta-gal luminescence; percent of deltorphin B response, DMSO zero. AID 602194. activation, % at 9.2 µM. shares compounds with MC4R ag barr;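 active = mean activation across replicates exceeds the hit threshold derived in the earlier primary screen, cut at about 18% in these data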;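 note: 100% = deltorphin B at 0.9 µM final and 0% = DMSO alone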
Target sequence (P35372 whole entry, looked up): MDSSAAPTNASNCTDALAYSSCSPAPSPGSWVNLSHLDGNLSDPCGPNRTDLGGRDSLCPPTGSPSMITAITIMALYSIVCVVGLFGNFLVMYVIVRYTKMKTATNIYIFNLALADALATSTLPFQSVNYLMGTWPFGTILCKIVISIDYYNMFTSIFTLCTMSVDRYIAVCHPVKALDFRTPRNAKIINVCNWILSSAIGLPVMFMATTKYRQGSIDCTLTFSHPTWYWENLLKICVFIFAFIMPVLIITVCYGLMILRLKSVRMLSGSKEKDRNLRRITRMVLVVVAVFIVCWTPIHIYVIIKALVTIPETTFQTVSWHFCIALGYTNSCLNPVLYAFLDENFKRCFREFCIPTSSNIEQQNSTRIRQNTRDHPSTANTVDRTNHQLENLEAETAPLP
Target sequence (P41143 whole entry, looked up): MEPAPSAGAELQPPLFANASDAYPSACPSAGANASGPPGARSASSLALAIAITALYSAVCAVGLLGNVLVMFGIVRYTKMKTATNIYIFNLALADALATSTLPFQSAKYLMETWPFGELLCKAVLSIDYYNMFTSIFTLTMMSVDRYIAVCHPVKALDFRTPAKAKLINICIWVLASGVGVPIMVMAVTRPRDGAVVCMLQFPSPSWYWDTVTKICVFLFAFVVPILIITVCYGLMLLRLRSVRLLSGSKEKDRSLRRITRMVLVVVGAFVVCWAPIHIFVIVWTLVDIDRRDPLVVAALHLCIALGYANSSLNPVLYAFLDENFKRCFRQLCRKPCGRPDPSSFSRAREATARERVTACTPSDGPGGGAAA
The depositor's hits bear a star; · = not tested or not shown. Compounds with a hit are over-represented: about 2.5% of the library has one in this group of screens.

SMILES | MC4R antag cAMP | NTR1 ag | MC4R ag barr | PG9 Ab binder | Rev-erbA mod | MC4R barr conf | MOR DOR agonist
COc1ccc(C(=O)NCc2ccc(-c3nc4ccccc4s3)cc2)cc1 | 4 | 2 | 1 | -1 | 1 | · | ·
CCCCCn1c(SCC(=O)OCC)nc2cc(C(=O)NCc3ccco3)ccc2c1=O | 12 | 6 | 13* | -2 | 17 | 2 | 31*
C#CCNC(=O)C[C@H]1C[C@@]2(C(=O)OC)C(=C[C@H](C(C)(C)C)O[C@@H]2C)N(CCC2=CCCCC2)C1=O | · | · | · | -1 | 1 | · | ·
O=C(OCC(=O)N1CCN(C(=O)c2ccco2)CC1)c1cc(-c2ccc(Cl)c(Cl)c2Cl)nc2ccccc12 | -2 | 1 | 11* | 1 | -13 | 5 | 3
CC(C)Cn1c(=S)[nH]c2cc(C(=O)NCc3ccccc3F)ccc2c1=O | 3 | 1 | 14* | 5 | 10 | 0 | 4
Cc1ccc(S(=O)(=O)N2CCN(S(=O)(=O)N3CCCCC3)CC2)cc1C | 2 | 0 | 0 | 0 | -3 | · | ·
Cc1cc(O)cc(=O)n1-c1ccc(Cl)c(C(F)(F)F)c1 | · | · | · | 0 | -7 | · | ·
CC(=O)NCCNC(=O)[C@H](Cc1ccccc1)NC(=O)c1cccs1 | 9 | 0 | 0 | 0 | -3 | · | ·
C=CCN(CC#Cc1ccccn1)Cc1ccc(OC)cc1OC | · | · | · | · | -6 | · | ·
O=C(COc1ccc2ccccc2c1Br)Nc1ncn[nH]1 | 12 | 7 | 13* | · | 1 | 1 | 2
COC(=O)c1cc2c(c3c4cc(OC)ccc4n(S(C)(=O)=O)c13)C(=O)N(C)C2 | · | · | · | 1 | 3 | · | ·
CCC(C)c1ccc2oc(-c3ccc(NC(=O)Cn4cnc5c(=O)n(C)c(=O)n(C)c54)cc3)nc2c1 (stereo unspecified) | 24 | 0 | 14* | 0 | -7 | 8.6* | ·
Cc1ccc(NC(=O)c2ccc(S(=O)(=O)N3CCC(C)CC3)cc2)cc1 | 10 | 1 | 11* | 0 | 0 | 1 | 4
C=CCN1[C@@H](CC(C)C)COc2cc(F)ccc2S1(=O)=O | · | · | · | · | 4 | · | ·
Cn1cc(/C=C/c2cc[n+](C)cc2)c2cc(F)ccc21 | -18 | · | 1 | · | · | · | ·
COc1ccc(OC)c2c1C(=O)c1ccccc1C2=O | · | -2 | · | -1 | -1 | · | ·
CCN=C1NC(c2ccc(Cl)cc2)C(C(=O)OC)=C(C)N1Cc1cccc(C(F)(F)F)c1 (stereo unspecified) | · | · | · | -1 | 7 | · | ·
COC(=O)c1ccc(S(=O)(=O)N2CCC(NC(=O)CCc3ccccc3)CC2)cc1 | · | · | · | · | 1 | · | ·
Cc1cccc(NC(=O)c2cc(S(=O)(=O)N3CCc4ccccc43)cn2C)c1C | 5 | 5 | 11* | -2 | -2 | 4 | 5
O=C1N/C(=N\N=C\c2cccs2)SC1Cc1ccc(Cl)cc1 (stereo unspecified) | -4 | 4 | 15* | 0 | 1 | 4 | 5
COc1ccc(OC)c(NC(=O)Nc2nc(C(N)CCc3ccccc3)cs2)c1 (stereo unspecified) | 5 | · | 11* | 3 | -10 | 36* | 20*
CC(=O)Nc1ccc(S(=O)(=O)N(C)CC(=O)OCC(=O)NNC(=O)c2ccccc2F)cc1 | -1 | 2 | -2 | 0 | -3 | · | ·
O=C1COc2ccc(S(=O)(=O)N3CCN(c4cccc(Cl)c4)CC3)cc2N1 | -1 | 3 | 9.6* | 1 | 1 | 4 | 10
O=C(Nc1ccc2c(c1)OCO2)c1cc(-c2ccccc2Cl)on1 | -5 | -2 | 32* | 2 | 2 | 2 | 4
CC1=CC(=O)C(C2CCCCC2)=C/C1=N\OS(=O)(=O)c1ccccc1 | · | · | · | · | -7 | · | ·
SMILES | MC4R antag cAMP | NTR1 ag | MC4R ag barr | PG9 Ab binder | Rev-erbA mod | MC4R barr conf | MOR DOR agonist
Cc1nnc(NC(=O)c2oc3ccccc3c2C)s1 | -6 | 1 | -2 | 0 | -4 | · | ·
OC(CNCCc1ccc(C(F)(F)F)cc1)COC(c1ccccc1)c1ccccc1 (stereo unspecified) | 6 | 66* | 36* | 0 | 4 | 22* | 13
Clc1ccc(-c2csc(N/N=C\c3cccnc3)n2)cc1 | 17 | 7 | 11* | -3 | 1 | 0 | 5
COc1ccc(-c2nc(=S)c3ccc4ccccc4c3[nH]2)cc1 | -2 | · | 12* | -1 | -5 | -1 | 1
CCOC(=O)COc1ccc2ccccc2c1/C=C/[N+](=O)[O-] | 12 | · | -1 | 1 | -6 | · | ·
O=C(COC(=O)/C=C/c1ccccc1Cl)NCCNC(=O)COC(=O)/C=C/c1ccccc1Cl | 4 | 1 | 12* | 0 | -3 | 1 | 4
N#Cc1c2ccc(OCC(=O)NCc3ccco3)cc2n2ccccc12 | 12 | 0 | 14* | -3 | -2 | 3 | 5
COc1ccc(C(C)=O)cc1COC(=O)c1cc2ccccc2cc1O | -16 | 6 | 11* | 2 | 13 | -1 | 6
CCCc1cc(=O)oc2c(C)c(OCC(=O)Nc3ccc(CN4CCOCC4)cc3)ccc12 | -2 | 3 | 16* | -1 | -9 | -1 | 2
O=S1(=O)CCSC[C@@H](CN2CCN(c3ccccc3)CC2)N1 | · | · | · | -1 | 7 | · | ·
CSc1ccccc1OCc1cc(C(=O)NC2CCc3ccccc32)no1 (stereo unspecified) | -7 | 5 | 64* | -1 | 6 | 9.5* | 8
Cc1cc2oc(C(=O)Nc3ccc(S(=O)(=O)Nc4nccs4)cc3)cc(=O)c2cc1Cl | 6 | 1 | 9.7* | 4 | -4 | -2 | 2
COc1cccc(N2CCN(CC(=O)NCc3c(F)cccc3F)CC2)c1 | · | · | · | · | -6 | · | ·
CC(=O)N1CCN(C(=O)c2cc(S(=O)(=O)Nc3ccc(S(C)(=O)=O)cc3)ccc2Cl)CC1 | -1 | 2 | -1 | -4 | -4 | · | ·
O=C(c1ccc2c(=O)n(Cc3ccc(Cl)cc3)c(=S)[nH]c2c1)N1CCCC1 | 6 | 2 | 7 | 0 | 8 | · | ·
O=C(c1ccccc1)c1ccc2nc(-c3ccc(NC(=O)c4ccccc4F)cc3)[nH]c2c1 | 17 | 4 | 12* | 4 | 6 | 1 | 8
COc1ccc(NC(=O)Nc2nnc(-c3ccccc3SCc3ccccc3)s2)cc1 | 1 | 1 | 18* | -2 | 4 | 17* | 5
COc1ccc(O)c(-c2cc(C(F)(F)C(F)F)nc(-c3ccccc3)n2)c1 | -2 | 3 | 14* | -2 | 0 | 17* | 1
CCOc1ccc(S(=O)(=O)N2CCC(C(=O)N3CCN(c4ccccc4)CC3)CC2)cc1 | -4 | 1 | 4 | 2 | -5 | · | ·
COc1cccc(NC(=O)c2cc3ccccc3oc2=O)c1 | 5 | 1 | 0 | -2 | -5 | · | ·

Source: PubChem BioAssay
